According to ChEMBL document CHEMBL1150223, “Neuroprotective constituents from Hedyotis diffusa” (2001):

Legend:
Format in all cases: functional
Settings in all cases: read-out: Activity
[1] = Neuroprotective activity against glutamate-stimulated rat cortical cells assessed as cell viability at 1 uM after 1 hr by LDH assay relative to control
Procedure, shortened: (§1)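 Mixed cortical cultures from 17- to 19-day fetal Sprague-Dawley rats, grown 2 weeks in DMEM/10% FCS, with 5-fluorodeoxyuridine 50 µM from day 3. Cells were washed, given sample in DMSO (0.1% final) for 1 h, then 50 µM glutamate plus sample for 24 h. Medium LDH was read at 450 nm. Viability is relative to glutamate-only and vehicle control; mean ± SEM, three experiments.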

[2] = Neuroprotective activity against glutamate-stimulated rat cortical cells assessed as cell viability at 0.1 uM after 1 hr by LDH assay relative to control; procedure, shortened: as §1
[3] = Neuroprotective activity against glutamate-stimulated rat cortical cells assessed as cell viability at 10 uM after 1 hr by LDH assay relative to control; procedure, shortened: as §1

| SMILES | viability at 1 µM [1] | viability at 0.1 µM [2] | viability at 10 µM [3] |
| --- | --- | --- | --- |
| COC(=O)C1=CO[C@@H](O[C@@H]2O[C@H](CO)[C@@H](O)[C@H](O)[C@H]2O)[C@@H]2C(CO)=C[C@@H](OC(=O)/C=C/c3ccc(OC)cc3)[C@H]12 | 71.8% | 65.4% | 52.8% |
| O=c1c(O[C@@H]2O[C@H](CO)[C@H](O)[C@H](O)[C@H]2O[C@@H]2O[C@H](CO)[C@@H](O)[C@H](O)[C@H]2O)c(-c2ccc(O)c(O)c2)oc2cc(O)cc(O)c12 | 66% | 48.2% | 54% |
| COC(=O)C1=CO[C@@H](O[C@@H]2O[C@H](CO)[C@@H](O)[C@H](O)[C@H]2O)[C@@H]2C(CO)=C[C@@H](OC(=O)/C=C\c3ccc(O)cc3)[C@H]12 | 25.7% | 6.9% | 6.3% |
| O=c1c(O[C@@H]2O[C@H](CO)[C@H](O)[C@H](O)[C@H]2O[C@@H]2O[C@H](CO)[C@@H](O)[C@H](O)[C@H]2O)c(-c2ccc(O)cc2)oc2cc(O)cc(O)c12 | 27% | 4.6% | 25.2% |
| COc1cc(/C=C/C(=O)OC[C@H]2O[C@@H](O[C@H]3[C@H](Oc4c(-c5ccc(O)c(O)c5)oc5cc(O)cc(O)c5c4=O)O[C@H](CO)[C@H](O)[C@@H]3O)[C@H](O)[C@@H](O)[C@@H]2O)ccc1O | 72.9% | 62.7% | 75% |
| COC(=O)C1=CO[C@@H](O[C@@H]2O[C@H](CO)[C@@H](O)[C@H](O)[C@H]2O)[C@@H]2C(CO)=C[C@@H](OC(=O)/C=C\c3ccc(OC)cc3)[C@H]12 | 54.6% | 28.8% | 23.7% |
| COc1cc(/C=C/C(=O)OC[C@H]2O[C@@H](O[C@H]3[C@H](Oc4c(-c5ccc(O)c(O)c5)oc5cc(O)cc(O)c5c4=O)O[C@H](CO)[C@@H](O)[C@@H]3O)[C@H](O)[C@@H](O)[C@@H]2O)ccc1O | 71.5% | 62.9% | 73.7% |
| COc1cc(/C=C/C(=O)OC[C@H]2O[C@@H](O[C@H]3[C@H](Oc4c(-c5ccc(O)cc5)oc5cc(O)cc(O)c5c4=O)O[C@H](CO)[C@H](O)[C@@H]3O)[C@H](O)[C@@H](O)[C@@H]2O)ccc1O | 66.9% | 25.2% | 25.2% |
| COC(=O)C1=CO[C@@H](O[C@@H]2O[C@H](CO)[C@@H](O)[C@H](O)[C@H]2O)[C@@H]2C(CO)=C[C@@H](OC(=O)/C=C/c3ccc(O)cc3)[C@H]12 | 62.2% | 14.5% | 26.8% |
